Source: PMC8134988 (Heliyon, 2021)
Several values for one entry are separate records, joined by “and”; a condition that tells them apart may be missing. Equal entries are not always repeated.

What was measured:
[1] = tested on: T. cruzi strain HA trypomastigotes; conditions: ref Garcia et al. 2010; cited from earlier work
[2] = In vitro cytotoxicity in U-937 cells; format: cell-based; conditions: human, U-937 cells (non-infected)
Procedure, shortened: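 Non-infected U-937 cells at 10^5 cells/mL were mixed 1:1 with compound solutions at 200, 50, 12.5 and 3.125 µg/mL, alongside benznidazole, and held 72 h at 37 °C. MTT was added for 3 h, then formazan was dissolved in isopropanol/SDS and read at 570 nm. Viability was expressed versus unexposed cells, mortality as 100 − %viability, and LC50 was obtained by probit analysis.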

[3] = tested on: T. cruzi blood trypomastigotes (Talahuen strain); test: In vivo therapeutic response in BALB/c mice infected with T. cruzi; set-up: species or system Mus musculus (BALB/c mice); conditions: at the end of treatment
Procedure, shortened: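 BALB/c mice were inoculated intraperitoneally with 100 blood trypomastigotes of the Tulahuen β-gal strain taken from donor mice. From the first day of parasitaemia, seven groups (n = 6) were dosed orally at 100 mg/kg/day for 25 days with test compound, benznidazole or nothing. Parasitaemia per 0.1 mL blood was counted by hematocrit at TD0, TD25 and PTD30/60/90. Reduction was calculated per mouse against pre-treatment parasitaemia. Mice negative in all tests were scored cured.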

[4] = tested on: T. cruzi Talahuen strain intracellular amastigotes; test: Anti-T. cruzi in vitro assay in intracellular amastigotes; format: cell-based, Trypanosoma cruzi; conditions: for SI (selectivity index = LC50/EC50): LC50 U-937 / EC50 T. cruzi; for antitrypanosomal activity class: classified by EC50 in μg/mL

Q: With `COc1cccc(/C=C/c2ccc3ccccc3n2)c1OC` [(E)-2-(2,3-dimetoxystyryl) quinoline] as the compound, how does the “inhibition of the presence of the parasite” value [1] read?
A: Its value is 34.1%.

Q: Which results are given for `O=C(Cn1ccnc1[N+](=O)[O-])NCc1ccccc1` [Benznidazol (BZ), Benznidazol, reference compound]?
A: CC50 at 72 h [2]: > 200 µg/mL and 491 µM; mice cured [3]: 100%; parasitaemia status ([3]; 100 mg/kg/day): negative; SI (selectivity index = LC50/EC50) [4]: 8.7

Q: Which results are given for `CC(=O)Oc1ccc(/C=C/c2ccc3cccc(OC(C)=O)c3n2)c(OC(C)=O)c1` [Compound 3g, (E)-4-(2-(8-Acetoxyquinolin-2-yl)vinyl)-1,3-phenylene diacetate]?
A: CC50 at 72 h [2]: 6.9 µg/mL and 17.2 µM; antitrypanosomal activity class [4]: moderate (Moderate activity: 25 μg/mL > EC50 < 50 μg/mL)

Q: For `COc1cc(/C=C/c2ccc3cccc(OC(C)=O)c3n2)ccc1OC(C)=O` [Compound 3h, (E)-2-(4-Acetoxy-3-methoxystyryl)quinolin-8-yl acetate], which CC50 at 72 h [2] is on record?
A: Its CC50 at 72 h is 5.9 µg/mL and 15.6 µM.

Q: What about the “SI (selectivity index = LC50/EC50)” value [4] of the same compound?
A: Its value is 0.2.

Q: What about the antitrypanosomal activity class [4] of the same compound?
A: Its antitrypanosomal activity class is “moderate (Moderate activity: 25 μg/mL > EC50 < 50 μg/mL)”.
